# Measured values from paper PMC5483893 (Journal of Medicinal Chemistry, 2017).
# Columns and labels:
# [1] = system: total α-tubulin in QBI-293 cells; assay: Total α-tubulin ELISA; format: cell-based; details: at doses typically required to induce an elevation in AcTub
# Summary of the method: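 QBI-293 cells were plated at 6 × 10⁵ cells/well, grown overnight at 37 °C and 5% CO₂, then given fresh medium with vehicle (DMSO) or 1 and 10 μM test compound for 4 h. Lysis was in RIPA with protease inhibitors, 1 mM PMSF and 1 μM TSA, followed by 100000g for 30 min at 4 °C. Supernatant was BCA-normalized and α-tubulin measured by ELISA as fold-change versus vehicle. Samples were run at least in triplicate; significance was by two-tailed unpaired t test.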
# [2] = system: acetylated α-tubulin (AcTub) in QBI-293 cells; assay: Acetyl-tubulin assay; format: cell-based; details: for shape of concentration–response in the AcTub assay: comparison of 1 and 10 μM
# Summary of the method: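 QBI-293 cells kept at 37 °C, 5% CO₂, trypsinised and plated at 6 × 10⁵ cells/well, then exposed overnight-later to vehicle (DMSO) or test compound for 4 h. Lysis in RIPA with protease inhibitors, 1 mM PMSF and 1 μM TSA; 100000g spin, 30 min, 4 °C. BCA protein, then AcTub ELISA. Fold-change versus vehicle, at least triplicate, two-tailed unpaired t test.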
# [3] = system: COX-derived PGD2 and PGE2 in RBL-1 cells; format: cell-based, rat
Compound,effect on total α-tubulin levels [1],shape of concentration–response in the AcTub assay [2],also measured
"COc1cc(F)c(-c2c(Cl)nc(C)n2-c2ccc(Cl)cc2)c(F)c1 [Compound 2, 4-Chloro-1-(4-chlorophenyl)-5-(2,6-difluoro-4-methoxyphenyl)-2-methyl-1H-imidazole]",cause a significant reduction in total α-tubulin levels,bell-shaped concentration–response relationship,–
"COc1ccc(-c2cncn2-c2ccc(Cl)cc2)cc1 [Compound 51, 1-(4-Chlorophenyl)-5-(4-methoxyphenyl)-1H-imidazole]",–,–,"inhibition of the combined PGD2/PGE2 synthesis ([3]; RBL-1 cell assay, tested at 10 μM): near complete inhibition; MT activity (AcTub increase), inactive compounds ([2]; QBI-293 cells, 1 and 10 μM): essentially devoid of MT activity"
"COc1cc(F)c(-c2c(Cl)nc(Cl)n2-c2ccc(Cl)cc2)c(F)c1 [Compound 58, 2,4-Dichloro-1-(4-chlorophenyl)-5-(2,6-difluoro-4-methoxyphenyl)-1H-imidazole]",cause a significant reduction in total α-tubulin levels,bell-shaped concentration–response relationship,–
"Cc1ccc(F)c(-c2cnc(Cl)n2-c2ccc(Cl)cc2)c1F [Compound 63, 2-Chloro-1-(4-chlorophenyl)-5-(2,6-difluoro-3-methylphenyl)-1H-imidazole]",cause a significant reduction in total α-tubulin levels,–,–
"Cc1nc(Cl)c(-c2c(F)ccc(Cl)c2F)n1-c1ccc(Cl)cc1 [Compound 65, 4-Chloro-5-(3-chloro-2,6-difluorophenyl)-1-(4-chlorophenyl)-2-methyl-1H-imidazole]",cause a significant reduction in total α-tubulin levels,–,–
"Fc1ccc(Cl)c(F)c1-c1cnc(Cl)n1-c1ccc(Cl)cc1 [Compound 66, 2-Chloro-5-(3-chloro-2,6-difluorophenyl)-1-(4-chlorophenyl)-1H-imidazole]",cause a significant reduction in total α-tubulin levels,–,–
"Cc1nc(Cl)c(-c2c(F)ccc(F)c2F)n1-c1ccc(Cl)c(F)c1 [Compound 71, 4-Chloro-1-(4-chloro-3-fluorophenyl)-2-methyl-5-(2,3,6-trifluorophenyl)-1H-imidazole]",cause a significant reduction in total α-tubulin levels,bell-shaped concentration–response relationship,–
"Fc1cc(F)c(-c2c(Cl)ncn2-c2ccc(Cl)nc2)c(F)c1 [Compound 73, 2-Chloro-5-(4-chloro-5-(2,4,6-trifluorophenyl)-1H-imidazol-1-yl)pyridine]",cause a significant reduction in total α-tubulin levels,–,–
"Cc1nc(Cl)c(-c2c(F)cccc2F)n1-c1ccc(Cl)cc1 [Compound 85, 4-Chloro-1-(4-chlorophenyl)-5-(2,6-difluorophenyl)-2-methyl-1H-imidazole]",cause a significant reduction in total α-tubulin levels,–,–
"Fc1cccc(F)c1-c1c(Cl)nc(Cl)n1-c1ccccc1Cl [Compound 104, 2,4-Dichloro-1-(2-chlorophenyl)-5-(2,6-difluorophenyl)-1H-imidazole]",–,–,inhibition in the PGD2/PGE2 assay ([3]; RBL-1 cells): > 50%; elevation in AcTub without decrease of α-tubulin ([2]; 1 or 10 μM): produce an elevation in AcTub at 1 or 10 μM without decreasing α-tubulin level
